By IC50 is commonly meant the point on the concentration scale where inhibition reaches its midpoint. A low value points to inhibition by little substance.

Common to all, as to type: functional, cell-based
The test system of one experiment is A549. Nature of the experiment: In vitro antitumor activity against A-549 tumor cells. As to conditions: Homo sapiens. The gist of the method: (§1)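 Adherent lines (human lung A-549, colon HT-29, MEL-28) grown in EMEM/neaa with 5% FCS. Cells plated at 1×10^4 per well in 1 mL medium containing graded sample concentrations, with drug-free growth controls, in duplicate. Incubated 3 days at 37 °C, 5% CO2. Stained with 0.1% crystal violet, or trypsinized and Coulter-counted. IC50 taken from dose–response curves of growth relative to controls.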

In a further experiment the test system is HT-29. Nature of the experiment: In vitro antitumor activity against HT-29 tumor cells. As to conditions: Homo sapiens. In short, it runs like this: as §1
The subject of another experiment is SK-MEL-28. Nature of the experiment: In vitro antitumor activity against MEL-28 tumor cells. Particulars: Homo sapiens. In short, it runs like this: as §1
Another experiment concerns P388. As to the kind of experiment: In vitro antitumor activity against P-388 tumor cells. As to conditions: Mus musculus. In short, it runs like this: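 P-388 lymphoid neoplasm from DBA/2 mouse, grown in suspension in EMEM/neaa with 5% FCS. Seeded at 1×10^4 cells per well in 1 mL medium holding a range of sample concentrations, with drug-free controls, duplicate wells. Incubated 3 days at 37 °C, 5% CO2, 98% humidity. Cells counted by Coulter counter; IC50 read from dose–response curves of % growth versus untreated cultures.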

Each structure is given as a SMILES string. Values after ≈ are worked out from the molar mass of the structure shown.

Consider `CC(C)CCCC(C)[C@H]1CCC2C3C/C(=N\O)C4=CC(=O)[C@H](O)C[C@]4(C)C3CC[C@@]21C` (stereo partly specified), for which the IC50 in the experiment on A549 was 0.125 µg/mL (≈ 0.291 µM); with HT-29, 0.25 µg/mL (≈ 0.582 µM); in the experiment with SK-MEL-28 it was 0.125 µg/mL (≈ 0.291 µM); with P388, 0.25 µg/mL (≈ 0.582 µM).
With `CC(C)CCCC(C)[C@H]1CCC2C3C/C(=N\O)C4=CC(=O)[C@@H](O)C[C@]4(C)C3CC[C@@]21C` (stereo partly specified), the IC50 stood at 0.125 µg/mL (≈ 0.291 µM) in the experiment on A549, 0.25 µg/mL (≈ 0.582 µM) in the experiment with HT-29, 0.125 µg/mL (≈ 0.291 µM) with SK-MEL-28 and 0.25 µg/mL (≈ 0.582 µM) with P388.
Regarding `CC(C)CCCC(C)[C@H]1CCC2C3C/C(=N\O)C4=CC=CC[C@]4(C)C3CC[C@@]21C` (stereo partly specified), the IC50 in the experiment on A549, with HT-29, in the experiment on SK-MEL-28 and with P388 was 5 µg/mL (≈ 12.6 µM) in each case.
Take `CC(C)CCCC(C)[C@H]1CCC2C3C/C(=N\O)C4=CC(=O)C(O)=C[C@]4(C)C3CC[C@@]21C` (stereo partly specified): the IC50 with A549 was 0.125 µg/mL (≈ 0.292 µM); in the experiment with HT-29, 0.25 µg/mL (≈ 0.585 µM); with SK-MEL-28 it was 0.125 µg/mL (≈ 0.292 µM); in the experiment with P388, 0.5 µg/mL (≈ 1.17 µM).
As to `C[C@]12CCC(=O)C=C1/C(=N/O)CC1C2CC[C@@]2(C)C1CC[C@@H]2O` (stereo partly specified), the IC50 in the experiment on A549, in the experiment on HT-29, in the experiment with SK-MEL-28 and in the experiment on P388 was 5 µg/mL (≈ 15.8 µM) throughout.
Take `CC(C)CCC[C@@H](C)C1CCC2C3C/C(=N\O)C4=C[C@@H](O)CC[C@]4(C)C3CC[C@@]21C` (stereo partly specified): the IC50 in the experiment on A549, with HT-29, in the experiment with SK-MEL-28 and in the experiment on P388 was 10 µg/mL (≈ 24.1 µM) in each case.
Turning to `CC(C)CCCC(C)[C@H]1CCC2C3C/C(=N\O)C4=C[C@@H](O)[C@@H](O)C[C@]4(C)C3CC[C@@]21C` (stereo partly specified), the IC50 in the experiment on A549, in the experiment with HT-29, in the experiment on SK-MEL-28 and in the experiment with P388 was 1.25 µg/mL (≈ 2.9 µM) in each case.
Take `C[C@]12CCC(=O)C=C1/C(=N/O)CC1C2CC[C@]2(C)C(=O)CCC12` (stereo partly specified): the IC50 in the experiment on A549, in the experiment with HT-29, in the experiment on SK-MEL-28 and in the experiment on P388 was 5 µg/mL (≈ 15.9 µM) throughout.
On to `CC(C)CCCC(C)[C@H]1CCC2C3C/C(=N\O)C4=CC(=O)CC[C@]4(C)C3CC[C@@]21C` (stereo partly specified), for which the IC50 is 1.25 µg/mL (≈ 3.02 µM) with A549, 1.25 µg/mL (≈ 3.02 µM) in the experiment with HT-29, 2.5 µg/mL (≈ 6.04 µM) with SK-MEL-28 and 1.25 µg/mL (≈ 3.02 µM) in the experiment with P388.
With `CC(C)CCCC(C)[C@H]1CCC2C3C/C(=N\O)C4=C[C@H](O)[C@H](O)C[C@]4(C)C3CC[C@@]21C` (stereo partly specified), the IC50 in the experiment on A549, with HT-29, in the experiment on SK-MEL-28 and in the experiment on P388 was 1.25 µg/mL (≈ 2.9 µM) each time.
Turning to `CC(C)[C@H](C)[C@@]1(C)C[C@@H]1[C@@H](C)C1CCC2C3C/C(=N\O)C4=CC(=O)CC[C@]4(C)C3CC[C@@]21C` (stereo partly specified), the IC50 in the experiment with A549, in the experiment on HT-29, in the experiment on SK-MEL-28 and in the experiment with P388 was 5 µg/mL (≈ 11 µM) throughout.
Regarding `CC[C@H](CCC(C)[C@H]1CCC2C3C/C(=N\O)C4=CC(=O)CC[C@]4(C)C3CC[C@@]21C)C(C)C` (stereo partly specified), the IC50 in the experiment with A549, in the experiment with HT-29, in the experiment on SK-MEL-28 and in the experiment on P388 was 10 µg/mL (≈ 22.6 µM) in each case.
Consider `CC(C)[C@H](C)[C@@]1(C)C[C@@H]1[C@@H](C)C1CCC2C3C/C(=N\O)C4=C[C@@H](O)CC[C@]4(C)C3CC[C@@]21C` (stereo partly specified), for which the IC50 in the experiment on A549, with HT-29, in the experiment on SK-MEL-28 and in the experiment on P388 was 10 µg/mL (≈ 21.9 µM) each time.
With `C[C@@]12CCCC1C1C/C(=N\O)C3=CC(=O)CC[C@]3(C)C1CC2` (stereo partly specified), the IC50 with A549, in the experiment on HT-29, in the experiment with SK-MEL-28 and in the experiment with P388 was 5 µg/mL (≈ 16.6 µM) throughout.

Source of the values: ChEMBL document CHEMBL1134552, “Synthesis of cytotoxic 6E-hydroximino-4-ene steroids: structure/activity studies” (J Med Chem, 2001).
